Assay results taken from ChEMBL document CHEMBL1123878, “Potential antitumor agents. 50. In vivo solid-tumor activity of derivatives of N-[2-(dimethylamino)ethyl]acridine-4-carboxamide” (J Med Chem, 1987).
Each block holds one molecule with its values, some of them ahead of it. Calls of active or inactive are those of the source. No cut-off for these calls is given here.

Key:
[1] = Lipophilicity index (Rm) (HPLC); assay type: physicochemical
[2] = Base strength is expressed as pKa, determined in water at 25 degrees Centigrade by spectrophotometric method.; assay type: physicochemical
HCT-8 = test: Inhibition of human colon tumor (HCT-8) cell growth in culture; assay type: functional, cell-based
Method in brief: (§1)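 IC50 is the drug concentration, in nM, that inhibits growth of the cultured cell line by 50%.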

L1210 = test: Inhibition murine leukemia L1210 cell growth in culture; assay type: functional, cell-based; settings: Mus musculus; method in brief: as §1
P388 [3] = test: Percentage increase in life span of tumor bearing animals compared to non treated, tumor-bearing controls when treated at the optimal dose of 66 mg/kg/day intraperitoneally; assay type: functional; settings: Mus musculus, P388, ip; route intraperitoneal
[4] = Selectivity ratio of IC50 of HCT to IC50 of L1210 cell lines; assay type: functional
[5] = test system: Lewis lung carcinoma cell line; test: Percentage increase in life span of tumor bearing animals compared to non treated, tumor-bearing controls when treated at the optimal dose of 150 mg/kg/day intraperitoneally; assay type: functional; settings: Mus musculus, ip, route intraperitoneal
P388 [6] = test: Percentage increase in life span of compound-treated, tumor bearing animals compared to non treated, tumor-bearing controls when treated at the optimal dose of 150 mg/kg/day intraperitoneally; assay type: functional; settings: Mus musculus, P388, ip; route intraperitoneal
[7] = test system: Lewis lung carcinoma cell line; test: (§2) Percentage increase in life span of tumor bearing animals compared to non treated, tumor-bearing controls when treated at the optimal dose of 65 mg/kg/day intraperitoneally; IA denotes inactive; assay type: functional, organism-based; settings: Mus musculus
Method in brief: (§3)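 Drug was given ip in 0.1 mL 30% v/v ethanol/water. For P388, 10^6 cells were inoculated ip and dosing was on days 1, 5 and 9, with >20% significant. For Lewis lung, 10^6 cells were inoculated iv and dosing was on days 5, 9 and 13, with >40% significant. The read-out is % lifespan increase over untreated controls.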

P388 [8] = test: as §2; assay type: functional, organism-based; settings: Mus musculus; method in brief: as §3
[9] = test system: Lewis lung carcinoma cell line; test: Percentage increase in life span of tumor bearing animals compared to non treated, tumor-bearing controls when treated at the optimal dose of 150 mg/kg/day ip (LL); assay type: functional; settings: Mus musculus
P388 [10] = test: Percentage increase in life span of tumor bearing animals compared to non treated, tumor-bearing controls when treated at the optimal dose of 100 mg/kg/day ip (P388); assay type: functional; settings: Mus musculus, route intraperitoneal
[11] = test system: Lewis lung carcinoma cell line; test: Percentage increase in life span of tumor bearing animals compared to non treated, tumor-bearing controls when administered intraperitoneally; IA denotes inactive; assay type: functional; settings: Mus musculus; method in brief: as §3
P388 [12] = test: Percentage increase in life span of tumor bearing animals compared to non treated, tumor-bearing controls when treated at the optimal dose of 13.3 mg/kg/day intraperitoneally; assay type: functional; settings: Mus musculus, P388, ip; route intraperitoneal
[13] = test system: Lewis lung carcinoma cell line; test: (§4) Percentage increase in life span of tumor bearing animals compared to non treated, tumor-bearing controls when treated at the optimal dose of 30 mg/kg/day intraperitoneally; assay type: functional; settings: Mus musculus, ip, route intraperitoneal
P388 [14] = test: as §4; assay type: functional; settings: Mus musculus, P388, ip; route intraperitoneal
[15] = test system: Lewis lung carcinoma cell line; test: Percentage increase in life span of tumor bearing animals compared to non treated, tumor-bearing controls when treated at the optimal dose of 45 mg/kg/day intraperitoneally; assay type: functional; settings: Mus musculus, ip, route intraperitoneal
P388 [16] = test: Percentage increase in life span of tumor bearing animals compared to non treated, tumor-bearing controls when treated at the optimal dose of 65 mg/kg/day intraperitoneally; assay type: functional; settings: Mus musculus, P388, ip; route intraperitoneal
[17] = test system: Lewis lung carcinoma cell line; test: (§5) Percentage increase in life span of tumor bearing animals compared to non treated, tumor-bearing controls when treated at the optimal dose of 20 mg/kg/day intraperitoneally; assay type: functional; settings: Mus musculus, ip, route intraperitoneal
P388 [18] = test: as §5; assay type: functional; settings: Mus musculus, P388, ip; route intraperitoneal
P388 [19] = test: Percentage increase in life span of tumor bearing animals compared to non treated, tumor-bearing controls when treated at the optimal dose of 150 mg/kg/day intraperitoneally; IA denotes inactive; assay type: functional, organism-based; settings: Mus musculus; method in brief: as §3
Nucleic Acid [20] = test: Binding constant to poly(dA-dT)DNA by ethidium bromide displacement; assay type: nucleic-acid assay
Method in brief: (§6)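 Association constants derived from the drug concentration displacing 50% of bound ethidium from the polynucleotide, assuming competitive binding of drug and ethidium to DNA.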

Nucleic Acid [21] = test: Binding constant to poly(dG-dC)DNA by ethidium bromide displacement; assay type: nucleic-acid assay; method in brief: as §6
P388 [22] = test: Percent increase in life span of P388 tumor bearing animals compared to non treated, tumor-bearing controls when treated at the optimal dose of 150 mg/kg/day; IA denotes inactive; assay type: functional, organism-based; settings: Mus musculus
[23] = test system: Lewis lung carcinoma cell line; test: Percentage increase in life span of tumor bearing animals compared to non treated, tumor-bearing controls when treated at the optimal dose of 100 mg/kg/day intraperitoneally; IA denotes inactive; assay type: functional, organism-based; settings: Mus musculus; method in brief: as §3
P388 [24] = test: Percentage increase in life span of tumor bearing animals compared to non treated, tumor-bearing controls when treated at the optimal dose of 225 mg/kg/day intraperitoneally; IA denotes inactive; assay type: functional, organism-based; settings: Mus musculus; method in brief: as §3
P388 [25] = test: Percent increase in life span of P388 cells compared to non treated, tumor-bearing controls when treated at the optimal dose of 225 mg/kg/day; IA denotes inactive; assay type: functional, organism-based; settings: Mus musculus
[26] = test system: Lewis lung carcinoma cell line; test: Percentage increase in life span of tumor bearing animals compared to non treated, tumor-bearing controls when treated at the optimal dose of 20 mg/kg/day ip (LL); assay type: functional, organism-based; settings: Mus musculus
P388 [27] = test: Percentage increase in life span of tumor bearing animals compared to non treated, tumor-bearing controls when treated at the optimal dose of 13.3 mg/kg/day ip (P388); assay type: functional; settings: Mus musculus, route intraperitoneal
[28] = test system: Lewis lung carcinoma cell line; test: Percentage increase in life span of tumor bearing animals compared to non treated, tumor-bearing controls when treated at the optimal dose of 4.5 mg/kg/day intraperitoneally; IA denotes inactive; assay type: functional, organism-based; settings: Mus musculus; method in brief: as §3
P388 [29] = test: Percentage increase in life span of tumor bearing animals compared to non treated, tumor-bearing controls when treated at the optimal dose of 4.5 mg/kg/day intraperitoneally; assay type: functional; settings: Mus musculus, P388, ip; route intraperitoneal
P388 [30] = test: Percentage increase in life span of tumor bearing animals compared to non treated, tumor-bearing controls when treated at the optimal dose of 225 mg/kg/day ip (P388); assay type: functional; settings: Mus musculus, route intraperitoneal
[31] = test system: Lewis lung carcinoma cell line; test: (§7) Percentage increase in life span of compound-treated, tumor bearing animals compared to non treated, tumor-bearing controls when treated at the optimal dose of 100 mg/kg; assay type: functional; settings: Mus musculus
P388 [32] = test: as §7; assay type: functional; settings: Mus musculus

Structure (SMILES): CN(C)CCNC(=O)c1cccc2cc3ccccc3nc12.Cl.Cl
Rm [1]: -0.2
pKa [2]: 3.54
IC50 (HCT-8): 900 nM
IC50 (L1210): 105 nM
ILS at 66 mg/kg/day (P388 [3]): 91%
Ratio [4]: 8.6

Structure (SMILES): Cc1cccc2nc3c(C(=O)NCCN(C)C)cccc3cc12.Cl.Cl.O.O
Rm [1]: -0.12
IC50 (HCT-8): 980 nM
IC50 (L1210): 140 nM
ILS at 150 mg/kg/day [5]: 60%
ILS at 150 mg/kg/day (P388 [6]): 61%
Ratio [4]: 7

Rm [1]: -0.27
IC50 (HCT-8): 620 nM
IC50 (L1210): 240 nM
Structure (SMILES): CNCCNC(=O)c1cccc2cc3ccccc3nc12.Cl.Cl
ILS [7]: inactive
ILS (P388 [8]): inactive
Ratio [4]: 2.6

Structure (SMILES): CN(C)CCCCCCNC(=O)c1cccc2cc3ccccc3nc12.Cl
Rm [1]: 0.28
IC50 (HCT-8): 1960 nM
IC50 (L1210): 550 nM
ILS [9]: inactive
ILS at 100 mg/kg/day (P388 [10]): 32%
Ratio [4]: 3.6

Structure (SMILES): Cl.Cl.NCCNC(=O)c1cccc2cc3ccccc3nc12
Rm [1]: -0.28
IC50 (HCT-8): 1600 nM
IC50 (L1210): 275 nM
ILS [11]: inactive
ILS at 13.3 mg/kg/day (P388 [12]): 24%
Ratio [4]: 5.8

Structure (SMILES): Cc1cccc2cc3cccc(C(=O)NCCN(C)C)c3nc12.Cl.Cl
Rm [1]: -0.17
IC50 (HCT-8): 54 nM
IC50 (L1210): 4.3 nM
ILS at 30 mg/kg/day [13]: 120%
ILS at 30 mg/kg/day (P388 [14]): 87%
Ratio [4]: 12.6

Structure (SMILES): COc1cccc2cc3cccc(C(=O)NCCN(C)C)c3nc12.Cl
Rm [1]: -0.31
pKa [2]: 3.87
IC50 (HCT-8): 180 nM
IC50 (L1210): 12 nM
ILS at 45 mg/kg/day [15]: 54%
ILS at 65 mg/kg/day (P388 [16]): 70%
Ratio [4]: 15

Structure (SMILES): CN(C)CCNC(=O)c1cccc2cc3cccc(Cl)c3nc12.Cl.Cl
Rm [1]: -0.21
IC50 (L1210): 6.9 nM
ILS at 20 mg/kg/day [17]: 92%
ILS at 20 mg/kg/day (P388 [18]): 91%

Rm [1]: -0.53
pKa [2]: 3.94
IC50 (L1210): 8100 nM
Structure (SMILES): CN(C)CCNC(=O)c1ccc2cc3ccccc3nc2c1.Cl.Cl
ILS (P388 [19]): inactive

Rm [1]: -0.56
pKa [2]: 4.24
Log K (Nucleic Acid [20]): 6.87
Log K (Nucleic Acid [21]): 7.7
IC50 (L1210): 17900 nM
Structure (SMILES): CN(C)CCNC(=O)c1cccc2nc3ccccc3cc12.Cl.Cl
ILS (P388 [22]): inactive

Rm [1]: -0.21
IC50 (L1210): 12700 nM
Structure (SMILES): Cc1ccc2cc3ccccc3nc2c1C(=O)NCCN(C)C.Cl.Cl
ILS [23]: inactive
ILS (P388 [24]): inactive

Rm [1]: -0.57
pKa [2]: 4.37
IC50 (L1210): 9300 nM
Structure (SMILES): CN(C)CCNC(=O)c1ccc2nc3ccccc3cc2c1.Cl.Cl
ILS (P388 [25]): inactive

Structure (SMILES): Cl.Cl.O=C(NCCNCCO)c1cccc2cc3ccccc3nc12
Rm [1]: -0.22
IC50 (HCT-8): 1800 nM
IC50 (L1210): 240 nM
ILS [26]: inactive
ILS at 13.3 mg/kg/day (P388 [27]): 22%
Ratio [4]: 7.5

Structure (SMILES): CN(C)CCNC(=O)c1cccc2c(N)c3ccccc3nc12
Rm [1]: -1.11
IC50 (HCT-8): 55 nM
ILS [28]: inactive
ILS at 4.5 mg/kg/day (P388 [29]): 98%
Ratio [4]: 3.7

Structure (SMILES): CN(C)CCCCCNC(=O)c1cccc2cc3ccccc3nc12.Cl
Rm [1]: 0.12
IC50 (HCT-8): 1800 nM
IC50 (L1210): 450 nM
ILS at 150 mg/kg/day ([9]; route intraperitoneal): 83%
ILS at 225 mg/kg/day (P388 [30]): 34%
Ratio [4]: 4

Structure (SMILES): Cc1ccc2cc3cccc(C(=O)NCCN(C)C)c3nc2c1.Cl.Cl
Rm [1]: -0.1
IC50 (HCT-8): 658 nM
IC50 (L1210): 121 nM
ILS at 100 mg/kg [31]: 106%
ILS at 100 mg/kg (P388 [32]): 82%
Ratio [4]: 5.4 Ratio
